In assay [1] the test system is Rev1^−/− mouse embryonic fibroblasts (MEFs). Kind of assay: Clonogenic survival assay in Rev1−/− MEFs with cisplatin. The class given is cell-based. The conditions noted are these: cisplatin 0.6 μM alone. An outline of the steps:
(§1)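 Wild-type or Rev1⁻/⁻ mouse embryonic fibroblasts in DMEM with 10% FBS and 1% penicillin/streptomycin at 37°C, 5% CO₂. Seeded at 600 cells/well and left overnight. […] Colonies of ≥40 cells Coomassie-counted and expressed relative to DMSO controls. Two experiments, each in triplicate.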

In assay [2] the test system is HT1080 cells. As to the kind of experiment: Clonogenic survival assay in HT1080 cells with cisplatin. The class given is cell-based, human. The conditions noted are these: cisplatin 0.6 μM, 4 or 5 1.5 μM, alone. In a few lines: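 HT1080 cells in RPMI 1640 with 10% FBS and 1% penicillin/streptomycin at 37°C, 5% CO₂. Seeded at 600 cells/well in 6-well plates and left overnight. […] Fixed in methanol/acetic acid and Coomassie-stained. Colonies of ≥40 cells counted relative to DMSO controls; Student t-test.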

Assay [3] relates to wild-type (WT) mouse embryonic fibroblasts (MEFs). As to the kind of experiment: Clonogenic survival assay in WT MEFs with cisplatin. The class given is cell-based. As to conditions: cisplatin 0.6 μM, 4 or 5 1.5 μM, alone. In a few lines: as §1
The subject of assay [4] is HPRT gene mutation frequency in HT1080 cells. As to the kind of experiment: HPRT mutagenesis assay in HT1080 cells. The class given is cell-based, human. As to conditions: cisplatin alone 0.6 μM.
The target in assay [5] is T1, C-terminal domain from human Rev1 (Rev1-CT) (human, UniProt Q9UBZ9 1158-1251).
T1 sequence (looked up): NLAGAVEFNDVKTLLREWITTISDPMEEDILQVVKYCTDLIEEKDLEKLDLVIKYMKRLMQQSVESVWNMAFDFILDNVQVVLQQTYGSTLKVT
Kind of assay: SEC. (Size exclusion chromatography separates by hydrodynamic size, large species first.)

In assay [6] the target is T1, C-terminal domain from human Rev1 …. Kind of assay: fluorescence polarisation. A general note: Fluorescence polarisation rises when a labelled molecule tumbles more slowly, as on binding a larger partner.
For assay [7] the target is unchanged. Kind of assay: fluorescence polarisation. This is another data set of the same source.

Read-outs that look alike come from different tables or passages of the source. Where no end group is shown, it is not given here. FAM = fluorescein amidite

Regarding `N.N.[Cl][Pt][Cl]` [cisplatin], the “Sensitivity of Rev1−/− MEFs to cisplatin compared with WT MEFs” value in assay [1] is listed as “significantly more sensitive”. Further, the “Colony formation of HT1080 cells, single agent” value in assay [2] is “minimal effect on colony formation”. For the same molecule, in assay [3], the “Clonogenic growth of WT MEFs, single agent” value was “minimal effect on clonogenic growth”. In assay [4], the “Increase in HPRT mutations compared to non-treated cells” value was “approximately 1.9 fold”.

For the molecule {FAM}-EMSHKKSFFDKKRSER (peptide, UniProt Q9UBT6 560-575, looked up), in assay [5], the binding result was “binds”.

As usually defined, the IC50 is the concentration that inhibits the measured activity by half. For EMSHKKSFFDKKRSER (peptide, UniProt Q9UBT6 560-575, looked up) [unlabeled Polκ-RIR], the 50% inhibitory concentration (IC50) in assay [6] stood at 7.3 ± 1.4 µM; in assay [7], 6.6 ± 0.1 µM.
